# High-throughput results as filed in PubChem.
# S1P3 agonist: activates the human S1P3 receptor. Q99500. S1P3 NFAT-BLA reporter cells, agonism, FRET ratio; relative to 1 µM S1P, basal subtracted. activation, % at 4.5 µM. 60,000 tested, 0.1% active. AID 373;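 active = activation above the screen-wide mean plus 3 SD, cut at about 4.5% in these data, passing the limit was not always enough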
# Target sequence (Q99500 whole entry, looked up): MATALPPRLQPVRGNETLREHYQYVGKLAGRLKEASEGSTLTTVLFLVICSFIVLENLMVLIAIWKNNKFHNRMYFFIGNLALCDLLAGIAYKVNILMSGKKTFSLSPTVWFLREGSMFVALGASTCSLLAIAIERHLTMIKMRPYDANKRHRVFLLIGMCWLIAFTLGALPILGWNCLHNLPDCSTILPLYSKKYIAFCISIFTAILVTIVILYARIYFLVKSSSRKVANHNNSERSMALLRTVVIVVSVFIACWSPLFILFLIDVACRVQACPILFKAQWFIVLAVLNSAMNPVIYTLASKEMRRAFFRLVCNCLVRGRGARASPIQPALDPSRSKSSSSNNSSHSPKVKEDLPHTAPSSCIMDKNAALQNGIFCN
#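 Assay system: stable CHO line with human S1P3, Gα16, NFAT-BLA reporter; Detection: FRET β-lactamase substrate fluorescence, excitation 405 nm, 460/535 nm emission ratio, background-subtracted; Read-out: percent activation versus median 1 µM S1P response, basal-subtracted, per plate; Incubation: cells plated overnight, compound 4 h 37 °C, substrate 2 h RT.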
# 5HT1a ag: 5-HT1a (human) receptor agonism; P08908; CHO 5-HT1a Ga15 NFAT-bla reporter, FRET ratio; 0% basal, 100% maximal reference agonist; activation, % at 10 µM; 65,000 tested, 0.56% active; AID 567;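 active = activation above the screen-wide mean activation plus 3 SD, cut at about 19% in these data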;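 note: 0% = DMSO wells and 100% = 5-CT at EC100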
# 5HT1E ag: 5-HT1E (human) receptor agonism | CHO 5-HT1E Ga15 NFAT-bla reporter, FRET; 0% DMSO wells, 100% control agonist wells | activation, % at 6 µM | 65,000 tested, 0.69% active;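 active = activation above a set limit, the screen-wide mean activation plus 3 SD, cut at about 8.5% in these data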;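 note: 100% = positive control agonist at 1 µM giving full maximal response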
# S1P1 ag-PAM: activates or potentiates agonism at human S1P1 receptor; P21453; S1P1 CRE-bla cells, forskolin, beta-lactamase FRET, potentiator mode; S1P1 agonist co-added at EC20, 2 nM; 100% = saturating reference agonist, 0% = basal; activation, % at 9.5 µM; 56,000 tested, 0.57% active; AID 449;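 active = activation above a cutoff set at the mean activation of all tested compounds plus 3 SD, cut at about 54% in these data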;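 note: forskolin at 4 µM as EC80 and the EC20 agonist is SEW2871; 100% = SEW2871 at its EC100 plus forskolin at EC80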
# HTR1E antagonist: blocks the human 5-HT1E serotonin receptor. inhibition, % at 6 µM. AID 571. CHO 5-HT1E Ga15 NFAT-bla reporter, FRET, antagonist. 65,000 tested, 0.99% active;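 active = inhibition above a set limit, the mean inhibition across every tested compound plus 3 SD, cut at about 29% in these data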;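 note: signal is the 460 over 535 nm emission ratio of beta-lactamase substrate; 0% = agonist plus DMSO wells and 100% = wells without agonist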
# 5HT1a antag: antagonists of human 5-HT1a serotonin receptor; inhibition, % at 10 µM; P08908; 62,000 tested, 0.68% active; AID 612; CHO 5-HT1a Ga15 NFAT-bla reporter, antagonist mode;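 active = inhibition above the mean of all tested compounds plus 3 SD, cut at about 43% in these data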;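 note: receptor stimulated by 5-CT agonist at 100 nM near EC80; beta-lactamase reporter measured by ratiometric fluorescence of a cleavable substrate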
# Numbers without * were called inactive; nt = no result shown. A selection: hits, their analogues and other compounds. The true share with any hit is near 3%.
SMILES,S1P3 agonist,5HT1a ag,5HT1E ag,S1P1 ag-PAM,HTR1E antagonist,5HT1a antag
CCOC(=O)C(C)Oc1cccc2c(=O)n(CC(=O)NCc3ccco3)ccc12 (centres undefined),-2,-4,0,34,38*,14
O=c1[nH]c(CN2CCCCC2)nc2c1C1(CCCC1)Cc1ccccc1-2,-4,4,0,-17,-17,nt
COc1ccccc1Nc1nc(N)nc(CSc2ncccn2)n1,0,-1,0,-32,5,-1
COc1cccc(C2/C(=C(/O)c3ccncc3)C(=O)C(=O)N2CCCN2CCOCC2)c1OC (centres undefined),-1,1,0,-5,-1,-12
O=C1c2ccccc2C(Nc2ccc3c(c2)OCCO3)N1Cc1ccccc1 (centres undefined),-1,-2,0,-11,3,17
Cc1ccc2[nH]c3c(N4CCN(Cc5ccccc5)CC4)ncnc3c2c1,-2,2,0,33,21,nt
CCC(C)(C)NC(=O)C(c1ccc(F)cc1)N(Cc1ccco1)C(=O)c1cnccn1 (centres undefined),-1,-3,0,-6,7,15
COC(=O)c1sccc1NC(=O)Cn1cnc2c1c(=O)n(C)c(=O)n2C,-1,0,-1,nt,0,11
CCc1nc(C)c(C#N)c2cc(OC)c(OC)cc12,0,3,0,-60,44*,12
CCC(C)NC(=O)CSC1=Nc2ccccc2C2=NC(CC(=O)NCc3ccccc3)C(=O)N12 (centres undefined),0,-1,0,-21,-10,-13
Cc1nnc(Sc2nc(Sc3nnc(C)s3)nc(N3CCN(C)CC3)n2)s1,-2,4,-1,-72,68*,78*
Cc1cc(C)n(-c2nc(NCC(C)O)c3c4c(sc3n2)CCCC4)n1 (centres undefined),29*,2,1,-85,-6,-3
CCOc1nc(C)ccc1-c1noc(-c2ccncc2)n1,1,0,0,56*,8,-12
COc1ccccc1NC(=O)NCCCN1CCN(c2cccc(Cl)c2)CC1,0,2,3,2,-22,38
COc1cccc(Cn2c(-c3nonc3N)nc3ccccc32)c1,0,-2,0,7,39*,46*
CCCc1ccc(Oc2cn[nH]c2-c2ccc(O)cc2O)cc1,-1,-3,-1,74*,12,25
CCn1c(C)nc2cc(C(=O)OCCC(F)(F)F)ccc21,-1,26*,-1,-13,0,6
OCC#CCSc1nnc(-c2ccncc2)o1,-2,-2,1,-6,-3,-1
COc1cccc2sc(Nc3nnc(-c4ccccc4Cl)o3)nc12,0,-4,2,-185,25,64*
CCn1c(N2CCN(CC(=O)Nc3cccc(C)c3C)CC2)nc2ccccc21,0,-1,3,3,-9,-2
CN(C)CCN(Cc1ccccc1)c1ccnc(N(C)C)c1C#N,-1,4,21*,nt,6,-1
C=CCN=C(NC#N)SCC(=O)c1cccc(OC)c1,1,0,1,-5,0,8
CCCCCn1c(NCc2ccco2)nc2ccccc21,0,-1,22*,-12,17,19
Cc1nn(C)c(C)c1S(=O)(=O)N(CC(=O)Nc1ccc2c(c1)OCO2)c1ccc(C(C)C)cc1,0,1,0,-2,0,0
CCCOc1ccccc1C1C(C(=O)OC)=CN(C(C)C)C=C1C(=O)OC,2,13,8,-86,3,-8
O=C(c1oc2ccccc2c1CSCc1ccccc1)N1CCN(c2ncccn2)CC1,-2,-1,0,20,7,30
O=C(O)CCC(=O)N1CCN(c2nc3ccccc3s2)CC1,-1,-2,15*,-7,4,12
CC(=O)N1CCc2cc(S(=O)(=O)NCCN3CCC(C)CC3)ccc21,nt,2,0,nt,7,6
